Data published in PubChem BioAssay AID1515 (The Scripps Research Institute Molecular Screening Center, 2009).
The campaign covered roughly 220,000 compounds. About 440 (0.2%) were called active. The full list was thinned out, with actives kept by preference. Unmarked numbers belong to inactive results.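 How the source made its calls: active means inhibition above the campaign mean of all tested compounds plus 3 SD (cut at about 14% in these data); inactive means the rest.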

Target: Serine hydrolase RBBP9 (Homo sapiens) (UniProt O75884)
Experiment: blockers of RBBP9 serine hydrolase labeling – biochemical, fluorescence polarization, FP-Rh probe, HTS, primary screen (AID 1515);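 further: plate controls were DMSO wells with RBBP9 for no effect and wells lacking RBBP9 protein for full effect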
Settings: recombinant RBBP9, FP-Rh probe fluorescence polarization; at 7.94 µM; stronger effect = higher value
In short: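 Material: RBBP9 protein. Amount: RBBP9 at 2.5 µM in dispensed solution, before mixing. Schedule: 30 min then 45 min, 25 °C. Medium: Tris buffer pH 8.0, NaCl, Pluronic. Measured by: fluorescence polarization. Measure: percent inhibition from mP, scaled between DMSO and no-protein wells. Replication: one well per compound.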

Serine hydrolase RBBP9 (Homo sapiens), sequence (O75884 whole entry, looked up): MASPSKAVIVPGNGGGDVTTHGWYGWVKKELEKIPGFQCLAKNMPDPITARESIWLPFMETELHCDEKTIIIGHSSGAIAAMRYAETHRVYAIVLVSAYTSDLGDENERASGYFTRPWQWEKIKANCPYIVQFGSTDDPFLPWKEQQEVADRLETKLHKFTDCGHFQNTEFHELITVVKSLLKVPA

SMILES	inhibition
COC(=O)c1ccccc1NC(=O)Cc1ccccc1OC	6.78%
Cc1ccc(OCC(=O)N2CCN(C(=O)c3cccnc3)CC2)cc1	-7.21%
CSc1ccc(S(=O)(=O)NC2CCCCC2)cc1	0.08%
O=C1C=CC(=O)N1c1ccc(N2CCCCC2)cc1	14.7% (active)
CCOC(=O)NN1C(=O)c2ccccc2NC1c1ccccc1O (configuration not stated)	0.52%
CCOc1ccc(N2C(=O)CN(c3cccc4ccccc34)C2=S)cc1	-4%
COc1ccc(NC(C)=O)cc1NC(=O)CN1CCN(C2c3ccccc3-c3ccccc32)CC1	-0.61%
Cc1cc([N+](=O)[O-])nn1Cc1ccc(F)cc1	16.8% (active)
CCCc1nc(SCC(=O)Nc2ccc(S(=O)(=O)N(C)C)cc2)c2ccccc2n1	-8.27%
CC(C)OCC(O)CN1CCN(C(c2ccccc2)c2ccccc2)CC1 (configuration not stated)	2.7%
Cc1cccc(-c2nc3c(c(SCC(=O)N4CCOCC4)n2)CCCC3)c1	11.1%
CCOC(=O)C1=C(CC)OC(N)=C(C#N)C1c1ccc(F)cc1F (configuration not stated)	-1.24%
COc1ccc(CCC(=O)OCC(=O)Nc2ccc(C)c(S(=O)(=O)N(C)C)c2)cc1	-1.71%
Cc1cc([N+](=O)[O-])nn1CCCC(=O)Nc1cccnc1Cl	-5.84%
COc1ccc(C(C[N+](=O)[O-])n2nc(C)cc2C)cc1 (configuration not stated)	-13.8%
Cc1ccc(C(=O)COC(=O)CCN2C(=O)C3C4CC(C(Br)C4Br)C3C2=O)cc1 (configuration not stated)	-2.32%
CC1(C)CC(=O)C2=C(C1)N=C1SCCC(=O)N1C2c1ccc(C(F)(F)F)cc1 (configuration not stated)	-1.93%
Cc1ccc(C)c(Cn2cnc3c(oc4ccccc43)c2=O)c1	-1.77%
Cc1ccnc(Nc2nc3ccccc3s2)n1	-1.41%
CS(=O)(=O)c1ccc(Cl)c(NC(=O)Nc2ccccc2)c1	-8.09%
CCN(CC)C(=O)Oc1ccc(OC(=O)N(CC)CC)cc1	3.51%
Cc1ccnc(N2C(=O)c3ccccc3C2Nc2ccc3c(c2)OCCO3)c1 (configuration not stated)	5.23%
Brc1cc(/C=N/n2cnnc2)oc1Br	-14.7%

SMILES	inhibition
Cc1cc(C(=O)OCC(=O)Nc2nnc(C(C)C)s2)c2ccccc2n1	-5.01%
CCC(=O)N1CCCc2ccccc21	16.1% (active)
CC(C)OCCCNC(=O)CNC(=O)c1cccs1	14.6% (active)
CN(/C(=N/S(=O)(=O)c1cccs1)c1ccccc1)c1ccc(O)cc1	-5.39%
CC(C)c1ccc2c(c1)c(SC(C)(C)C)c(CC(C)(C)C(=O)O)n2Cc1ccc(Cl)cc1	5.23%
O=C1/C(=C\c2cccnc2)CN(Cc2ccccc2)C/C1=C\c1cccnc1	-6.31%
O=C(NCCCn1ccnc1)C(=O)NCC1OCCN1S(=O)(=O)c1cc(F)ccc1F (configuration not stated)	-2.12%
Cn1sc(=O)c2cc(S(=O)(=O)NC3CC3)ccc21	33.3% (active)
Cc1ccc2cc(CCNC(=O)c3c(-c4ccccc4Cl)noc3C)c(=O)[nH]c2c1	-1.48%
CCN(CC)Cc1nc2sc(C)c(C)c2c(=O)[nH]1	0.79%
COc1ccc(C2NC(=S)NC3=C2CCc2ccccc23)cc1OC (configuration not stated)	-1.09%
COc1ccc(N2C(=O)C3CCCN3C2c2cccs2)cc1 (configuration not stated)	-3.07%
CN1CCN(C(c2cc3cc4c(cc3[nH]c2=O)OCCO4)c2nnnn2C2CCCC2)CC1 (configuration not stated)	-9.4%
O=C(Nc1nc(-c2cccnc2)cs1)c1ccccc1F	-5.59%
CN(C)c1ccc(C=NCCc2ccc(S(N)(=O)=O)cc2)cc1	-3.47%
COCCOC(=O)C1=C(C)Nc2nc(C)nn2C1c1ccccc1 (configuration not stated)	0.85%
O=C(NCc1ccccn1)c1ccc2nc(-c3ccco3)c(-c3ccco3)nc2c1	-0.69%
O=C(NCc1cccs1)C(=O)NCC1OCCCN1S(=O)(=O)c1ccc(F)cc1 (configuration not stated)	-5.51%
Nn1c(Cc2cccc3ccccc23)nnc1SCC(=O)N1CC(=O)Nc2ccccc21	15.1% (active)
CCSc1ccccc1C(=O)Nc1ccc2c(c1)OCO2	-7.81%
Cc1ccccc1C(=O)Nc1ccc(N2CCCCCC2)cc1	-6.04%
O=C(COc1ccc(Cl)cc1)N1CCN(c2cccc(C(F)(F)F)c2)CC1	-0.45%
COc1ccc(S(=O)(=O)Nc2ccc(O)c(Sc3nc4ccccc4s3)c2)cc1	-4.18%

SMILES	inhibition
O=C(CCCC(=O)N(CC(=O)NC1CCCC1)Cc1ccccc1Cl)Nc1ccccn1	16.9% (active)
COc1ccc(/C=N/NC(=O)c2ccccc2)cc1OS(=O)(=O)c1ccccc1	-7.38%
CCOC(=O)c1sc(=NC(=O)/C=C/c2cccs2)n(C)c1C	-10.7%
COc1ccc(C2CC(c3ccccc3)=NN2C(=O)CSc2nccc(=O)[nH]2)cc1 (configuration not stated)	-13.6%
O=C(N/N=C/c1c(Cl)[nH]c2ccccc12)c1sc2ccccc2c1Cl	-18.2%
COc1ccc(N2C(=O)C3CCCN3C2c2cccc(OC)c2)cc1 (configuration not stated)	-6.79%
N#Cc1cc([N+](=O)[O-])ccc1Oc1cccc(/C=N/NC(=O)c2ccc(Cl)cc2)c1	1.74%
Cc1ccc(C(O)P(=O)(OC(C)C)c2ccc(N(C)C)cc2)cc1 (configuration not stated)	-1.11%
COc1cccc(-n2nc(C(=O)N3CCN(Cc4ccccc4)CC3)c3ccccc3c2=O)c1	-0.83%
CC(C)c1ccc(NC(=S)NNc2ccc(Cl)c(C(=O)O)c2)cc1	-0.79%
O=c1[nH]c2cccnc2n1-c1ccc([N+](=O)[O-])cc1	4.37%
COc1cc2c3c(c1)/C(=C1/SC(=S)NC1=O)C(=O)N3C(C)(C)C=C2C	-0.69%
CCN(C(=O)Cc1nc(N)n[nH]1)C1(C(=O)Nc2ccccc2)CCCCC1	4.99%
CCS(=O)(=O)c1ccc(O)c(NC(=O)COc2ccc(Cl)cc2)c1	-5.54%
CC1CCN(C2=NC(=O)/C(=C/c3cn[nH]c3-c3ccccc3)S2)CC1	-1.8%
COc1ccccc1N1CCN(CC(=O)NCCc2ccc(S(N)(=O)=O)cc2)CC1	0.48%
CC(=O)NC1=NN(C(C)=O)C(C)(CCS(=O)(=O)c2ccc(Cl)c(Cl)c2)S1 (configuration not stated)	-8.22%
CSCCC(NC(=O)c1ccco1)C(=O)OCC(=O)Nc1ncc(Cl)c(C)c1Cl (configuration not stated)	-5.55%
O=C(CSc1nc2ccccc2s1)Nc1ccc(C(=O)O)cc1	-5.16%
O=c1[nH][nH]c(=O)c2cc(N3CCCC3)ccc12	0.44%
COc1ccc(NC(=O)Nc2ccc3nsnc3c2)cc1	-1.59%
COC(=O)c1ccc(C2C3=C(Nc4nnnn42)c2ccccc2OC3)cc1 (configuration not stated)	-9.06%
O=[N+]([O-])c1c(NCCO)cc(Sc2nc3ccccc3s2)c2nonc12	16.6% (active)

SMILES	inhibition
COc1ccc(N2C(=O)C3CCCN3C2c2cc(OC)c(OC)cc2OC)cc1 (configuration not stated)	14.8% (active)
CC(OC(=O)c1ccc(NS(=O)(=O)c2ccc3[nH]c(=O)[nH]c3c2)cc1)C(=O)Nc1cccc(Cl)c1Cl (configuration not stated)	-24.3%
Cc1cc(C#N)c(SCC(N)=O)nc1-c1ccc(F)cc1	-8.75%
COC(=O)c1cccc(NS(C)(=O)=O)c1	2.15%
CC(C)(C)C(=O)NC(NC(=S)Nc1ccc(S(N)(=O)=O)cc1)C(Cl)(Cl)Cl (configuration not stated)	-7.24%
Cc1ccccc1NS(=O)(=O)CCCCC(Cl)(Cl)Cl	2.33%
O=c1[nH]n(-c2ccc([N+](=O)[O-])cc2)c(=O)c2ccccc12	15.9% (active)
COc1cc(/C=N/NC(=O)c2ccccc2)ccc1OS(=O)(=O)c1ccccc1	-11.2%
COC(=O)COc1ccc(C2NC(=O)NC(C)=C2C(=O)NCc2ccccc2)cc1OC (configuration not stated)	-2.89%
COc1cc(/C=C2/C(=O)ON=C2C)ccc1OCc1ccccc1F	-7%
COc1ccc2c(c1)C(C)=CC(C)(C)N2C(=O)CNCc1ccc2c(c1)OCO2	0.21%
COC(=O)c1cc(NC2c3ccccc3C(=O)N2c2ccc(Cl)cn2)cc(C(=O)OC)c1 (configuration not stated)	2.1%
C=CS(=O)c1sc(Cl)c(N2CCOCC2)c1[N+](=O)[O-] (configuration not stated)	17.3% (active)
Cc1c(NC(=O)CN2C(=O)C(=O)N(Cc3ccccc3)C2=O)c(=O)n(-c2ccccc2)n1C	-6.97%
COc1cc(NC(=S)NCc2ccc(S(N)(=O)=O)cc2)cc(OC)c1	1.34%
COC(=O)Cc1ccc(NC(=S)NCc2ccco2)cc1	-2.67%
Cc1ccnc(SCC(N)=O)n1	-18.6%
CC1=C(C(=O)Nc2cc(C)ccn2)C(c2cnn(C)c2)C2=C(CC(c3ccccc3)CC2=O)N1 (configuration not stated)	-4.73%
O=C(NCC1CCN(Cc2ccccc2Cl)CC1)Nc1cccc(Cl)c1	-3.66%
CC(C)c1ccc(Nc2nnc(SCC(=O)c3nnc(-c4ccccc4)o3)s2)cc1	-10.9%
O=C(O)CCS(=O)(=O)c1ccc(-c2ccccc2)cc1	-1.5%
COc1cc(OC)cc(-c2nc(=S)n3ccsc3n2)c1	0.8%
CC(=O)Nc1ccc(NC(=S)NC(=O)c2ccc([N+](=O)[O-])c(C)c2)cc1	6.76%
